{"source": "ChEMBL document CHEMBL2146434", "about": "“Synthesis and biological evaluation of new amino acid and dipeptide derivatives of neocryptolepine as anticancer agents” (J Med Chem, 2012)", "key": {"Mus musculus [1]": {"system": "Mus musculus", "test": "Toxicity in C57BL/6 mouse xenografted with mouse LLC cells assessed as body weight loss at 30 mg/kg/day, sc administered on day 9 to day 12 of tumor implantation", "assay_type": "organism-based", "design": "route subcutaneous", "conditions": "in vivo", "how_it_was_run": "(§1)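 Mouse Lewis lung carcinoma (LLC) cells inoculated sc into mice. Daily dosing from day 9: 15 mg kg⁻¹ day⁻¹ through day 13 or 30 mg kg⁻¹ day⁻¹ through day 12; 25 or 50 mg kg⁻¹ day⁻¹ through day 13. Route is given as ip in tables and text but sc in figure legends. Body weight monitored for loss alongside tumor growth. Single 100 mg/kg cyclophosphamide dose as cytostatic control.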"}, "Mus musculus [2]": {"system": "Mus musculus", "test": "Toxicity in C57BL/6 mouse xenografted with mouse LLC cells assessed as body weight loss at 15 mg/kg/day, sc administered on day 9 to day 13 of tumor implantation", "assay_type": "organism-based", "design": "route subcutaneous", "conditions": "in vivo", "how_it_was_run": "(§2)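 Body weight was tracked in C57BL/6 mice bearing subcutaneously inoculated LLC during therapy given daily from day 9 to day 13. A single 100 mg/kg dose of cyclophosphamide served as the cytostatic control group.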"}, "Mus musculus [3]": {"system": "Mus musculus", "test": "Toxicity in C57BL/6 mouse xenografted with mouse LLC cells assessed as body weight loss at 30 mg/kg/day, ip administered on day 9 to day 12 of tumor implantation", "assay_type": "organism-based", "design": "route intraperitoneal", "conditions": "in vivo", "how_it_was_run": "as §1"}, "KB": {"system": "KB", "test": "Cytotoxicity against human KB cells after 72 hrs by SRB assay", "assay_type": "functional, cell-based"}, "A549": {"system": "A549", "test": "Cytotoxicity against human A549 cells after 72 hrs by SRB assay", "assay_type": "functional, cell-based", "conditions": "A549, 72 h", "how_it_was_run": "(§3)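 IC50 is the compound concentration giving 50% inhibition of cell proliferation. It was determined on normal mouse BALB/3T3 fibroblasts and on human A549, MCF-7 and LoVo cancer lines, with doxorubicin hydrochloride and DiMIQ as reference compounds.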"}, "MCF7": {"system": "MCF7", "test": "Cytotoxicity against human MCF7 cells after 72 hrs by SRB assay", "assay_type": "functional, cell-based", "conditions": "MCF7, 72 h", "how_it_was_run": "as §3"}, "LoVo": {"system": "LoVo", "test": "Cytotoxicity against human LoVo cells after 72 hrs by SRB assay", "assay_type": "functional, cell-based", "how_it_was_run": "as §3"}, "[4]": {"system": "Lewis lung carcinoma cell line", "test": "Antineoplastic activity against mouse LLC cells xenografted in C57BL/6 mouse assessed as tumor growth inhibition at 25 mg/kg/day, ip administered on day 10 to day 14 of tumor implantation measured on day 12", "assay_type": "functional", "conditions": "route intraperitoneal, read-out: TGI", "how_it_was_run": "(§4)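 Mice bore Lewis lung carcinoma (LLC) inoculated subcutaneously and received test agents intraperitoneally at 15–50 mg kg⁻¹ day⁻¹ from day 9 or day 10. A single 100 mg/kg cyclophosphamide dose was the cytostatic control. Tumor growth was followed as the group median, and TGI% was calculated from medians versus untreated controls. Significance was tested by nonparametric Kruskal–Wallis multiple comparison, p < 0.05.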"}, "[5]": {"system": "Lewis lung carcinoma cell line", "test": "Antineoplastic activity against mouse LLC cells xenografted in C57BL/6 mouse assessed as tumor growth inhibition at 25 mg/kg/day, ip administered on day 10 to day 14 of tumor implantation measured on day 14", "assay_type": "functional", "conditions": "route intraperitoneal, read-out: TGI", "how_it_was_run": "as §4"}, "[6]": {"system": "Lewis lung carcinoma cell line", "test": "Antineoplastic activity against mouse LLC cells xenografted in C57BL/6 mouse assessed as tumor growth inhibition at 25 mg/kg/day, ip administered on day 10 to day 14 of tumor implantation measured on day 17", "assay_type": "functional", "conditions": "route intraperitoneal, read-out: TGI", "how_it_was_run": "as §4"}, "[7]": {"system": "Lewis lung carcinoma cell line", "test": "Antineoplastic activity against mouse LLC cells xenografted in C57BL/6 mouse assessed as tumor growth inhibition at 25 mg/kg/day, ip administered on day 10 to day 14 of tumor implantation measured on day 19", "assay_type": "functional", "conditions": "route intraperitoneal, read-out: TGI", "how_it_was_run": "as §4"}, "[8]": {"system": "Lewis lung carcinoma cell line", "test": "Antineoplastic activity against mouse LLC cells xenografted in C57BL/6 mouse assessed as tumor growth inhibition at 25 mg/kg/day, ip administered on day 10 to day 14 of tumor implantation measured on day 21", "assay_type": "functional", "conditions": "route intraperitoneal, read-out: TGI", "how_it_was_run": "as §4"}, "[9]": {"system": "Lewis lung carcinoma cell line", "test": "Antineoplastic activity against mouse LLC cells xenografted in C57BL/6 mouse assessed as tumor growth inhibition at 25 mg/kg/day, ip administered on day 10 to day 14 of tumor implantation measured on day 24", "assay_type": "functional", "conditions": "route intraperitoneal, read-out: TGI", "how_it_was_run": "as §4"}, "[10]": {"system": "Lewis lung carcinoma cell line", "test": "Antineoplastic activity against mouse LLC cells xenografted in C57BL/6 mouse assessed as tumor growth inhibition at 50 mg/kg/day, ip administered on day 10 to day 14 of tumor implantation measured on day 12", "assay_type": "functional", "conditions": "route intraperitoneal, read-out: TGI", "how_it_was_run": "as §4"}, "[11]": {"system": "Lewis lung carcinoma cell line", "test": "Antineoplastic activity against mouse LLC cells xenografted in C57BL/6 mouse assessed as tumor growth inhibition at 50 mg/kg/day, ip administered on day 10 to day 14 of tumor implantation measured on day 14", "assay_type": "functional", "conditions": "route intraperitoneal, read-out: TGI", "how_it_was_run": "as §4"}, "[12]": {"system": "Lewis lung carcinoma cell line", "test": "Antineoplastic activity against mouse LLC cells xenografted in C57BL/6 mouse assessed as tumor growth inhibition at 50 mg/kg/day, ip administered on day 10 to day 14 of tumor implantation measured on day 17", "assay_type": "functional", "conditions": "route intraperitoneal, read-out: TGI", "how_it_was_run": "as §4"}, "[13]": {"system": "Lewis lung carcinoma cell line", "test": "Antineoplastic activity against mouse LLC cells xenografted in C57BL/6 mouse assessed as tumor growth inhibition at 50 mg/kg/day, ip administered on day 10 to day 14 of tumor implantation measured on day 19", "assay_type": "functional", "conditions": "route intraperitoneal, read-out: TGI", "how_it_was_run": "as §4"}, "[14]": {"system": "Lewis lung carcinoma cell line", "test": "Antineoplastic activity against mouse LLC cells xenografted in C57BL/6 mouse assessed as tumor growth inhibition at 50 mg/kg/day, ip administered on day 10 to day 14 of tumor implantation measured on day 21", "assay_type": "functional", "conditions": "route intraperitoneal, read-out: TGI", "how_it_was_run": "as §4"}, "[15]": {"system": "Lewis lung carcinoma cell line", "test": "Antineoplastic activity against mouse LLC cells xenografted in C57BL/6 mouse assessed as tumor growth inhibition at 50 mg/kg/day, ip administered on day 10 to day 14 of tumor implantation measured on day 24", "assay_type": "functional", "conditions": "route intraperitoneal, read-out: TGI", "how_it_was_run": "as §4"}, "Mus musculus [16]": {"system": "Mus musculus", "test": "Toxicity in C57BL/6 mouse xenografted with mouse LLC cells assessed as body weight loss at 15 mg/kg/day, ip administered on day 9 to day 13 of tumor implantation", "assay_type": "organism-based", "design": "route intraperitoneal", "conditions": "in vivo", "how_it_was_run": "as §2"}, "Mus musculus [17]": {"system": "Mus musculus", "test": "Toxicity in C57BL/6 mouse xenografted with mouse LLC cells assessed as body weight loss at 25 mg/kg/day, sc administered on day 9 to day 13 of tumor implantation", "assay_type": "organism-based", "design": "route subcutaneous", "conditions": "in vivo", "how_it_was_run": "as §2"}, "Mus musculus [18]": {"system": "Mus musculus", "test": "Toxicity in C57BL/6 mouse xenografted with mouse LLC cells assessed as body weight loss at 50 mg/kg/day, sc administered on day 9 to day 13 of tumor implantation", "assay_type": "organism-based", "design": "route subcutaneous", "conditions": "in vivo", "how_it_was_run": "as §1"}, "[19]": {"test": "Dissociation constant, pKa of the compound in PBS buffer at 5 uM at pH 2 to 10 by UV-spectrophotometric analysis", "assay_type": "physicochemical", "how_it_was_run": "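UV spectrophotometric titration at a final compound concentration of 5 μM. At this concentration the absorbance–concentration relationship stayed linear. pKa was read from spectral changes across pH.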"}, "[20]": {"test": "Octanol-water partition coefficient, log P of the compound in citric buffer at pH 2.5 by spectrophotometric analysis", "assay_type": "physicochemical", "how_it_was_run": "(§5)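 Octanol–water partitioning, with log P defined as log(C_octanol/C_water). Compound in the aqueous phase was measured spectrophotometrically, and octanol content was obtained by subtracting the supernatant concentration from the total. Values are the mean of two independent experiments, each run in triplicate.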"}, "[21]": {"test": "Octanol-water partition coefficient, log P of the compound in PBS buffer at pH 7.4 by spectrophotometric analysis", "assay_type": "physicochemical", "how_it_was_run": "as §5"}, "[22]": {"test": "Toxicity in human erythrocytes assessed as hemolysis at 0.3 mM after 30 mins by spectrophotometric analysis", "assay_type": "cell-based, Erythrocyte", "conditions": "read-out: Activity", "how_it_was_run": "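Human erythrocyte suspension under isotonic conditions (pH 7.4, hematocrit 50%). Compound added across a concentration series and incubated 30 min at 37 °C before hemolysis was scored. Mean ± SD of three individual determinations. Statistics by Mann–Whitney U test, p < 0.05.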"}, "[23]": {"test": "Solubility of the compound in water", "assay_type": "physicochemical", "conditions": "buffer"}, "Mus musculus [24]": {"system": "Mus musculus", "test": "Toxicity in C57BL/6 mouse xenografted with mouse LLC cells at 25 to 50 mg/kg/day, ip administered on day 9 to day 13 of tumor implantation", "assay_type": "organism-based", "design": "route intraperitoneal", "conditions": "in vivo", "how_it_was_run": "as §1"}}}
{"smiles": "Cc1c2c3cc(NC(=O)CNC(=O)[C@@H]4CCCN4)ccc3nc-2n(C)c2ccccc12.Cl.Cl", "values": [{"measurement": "Activity", "setting": "Mus musculus [1]", "value": "<= 15%"}, {"measurement": "Activity", "setting": "Mus musculus [2]", "value": "<= 15%"}, {"measurement": "Activity", "setting": "Mus musculus [3]", "value": "<= 15%"}, {"measurement": "IC50", "setting": "KB", "value": 3730, "unit": "nM"}, {"measurement": "IC50", "setting": "A549", "value": 1150, "unit": "nM"}, {"measurement": "IC50", "setting": "MCF7", "value": 1430, "unit": "nM"}, {"measurement": "IC50", "setting": "LoVo", "value": 980, "unit": "nM"}, {"measurement": "inhibition in vivo at 25 mg/kg/day", "setting": "[4]", "value": 12.9, "unit": "%"}, {"measurement": "inhibition in vivo at 25 mg/kg/day", "setting": "[5]", "value": 11.6, "unit": "%"}, {"measurement": "inhibition in vivo at 25 mg/kg/day", "setting": "[6]", "value": 0, "unit": "%"}, {"measurement": "inhibition in vivo at 25 mg/kg/day", "setting": "[7]", "value": 3.1, "unit": "%"}, {"measurement": "inhibition in vivo at 25 mg/kg/day", "setting": "[8]", "value": 0, "unit": "%"}, {"measurement": "inhibition in vivo at 25 mg/kg/day", "setting": "[9]", "value": 0, "unit": "%"}, {"measurement": "inhibition in vivo at 50 mg/kg/day", "setting": "[10]", "value": 16.3, "unit": "%"}, {"measurement": "inhibition in vivo at 50 mg/kg/day", "setting": "[11]", "value": 36.5, "unit": "%"}, {"measurement": "inhibition in vivo at 50 mg/kg/day", "setting": "[12]", "value": 18.5, "unit": "%"}, {"measurement": "inhibition in vivo at 50 mg/kg/day", "setting": "[13]", "value": 33.1, "unit": "%"}, {"measurement": "inhibition in vivo at 50 mg/kg/day", "setting": "[14]", "value": 32.5, "unit": "%"}, {"measurement": "inhibition in vivo at 50 mg/kg/day", "setting": "[15]", "value": 8.19, "unit": "%"}, {"measurement": "Activity", "setting": "Mus musculus [16]", "value": "<= 15%"}, {"measurement": "Activity", "setting": "Mus musculus [17]", "value": "<= 15%"}, {"measurement": "Activity", "setting": "Mus musculus [18]", "value": "<= 15%"}, {"measurement": "pKa at 5 µM", "setting": "[19]", "value": 7.3}, {"measurement": "logP", "setting": "[20]", "value": -1.9}, {"measurement": "logD", "setting": "[21]", "value": -0.1}, {"measurement": "hemolysis at 0.5 h, 300 µM", "setting": "[22]", "value": 9.97, "unit": "%"}, {"measurement": "solubility", "setting": "[23]", "value": "soluble"}, {"measurement": "Activity", "setting": "Mus musculus [24]", "value": "Non-toxic"}]}
